Assay results: ChEMBL document CHEMBL1138257, “Synthesis and biological evaluation of a fluorine-18 derivative of dasatinib” (J Med Chem, 2007)

Key:
Mus musculus [1] = experiment: Biodistribution in tumor of human K562 cells xenografted iv dosed mouse; assay type: ADME, organism-based; conditions: in vivo
How it was run: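 Three athymic mice carried subcutaneous K562 xenografts in the right shoulder. [18F] tracer (14 ± 1 MBq, 375 ± 25 µCi) was formulated in 5% BSA in saline, sterile filtered and given by tail vein. MicroPET imaging started 60 min post-injection with a 15 min exposure. Tumor uptake was expressed as % injected dose by region-of-interest analysis.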

Mus musculus [2] = experiment: Toxicity in B6D2F1 mouse at 0.1 mg/kg, iv; assay type: organism-based; design: dose 0.1 mg/kg, route intravenous; conditions: in vivo
[3] = target: Activated CDC42 kinase 1 (Homo sapiens) (UniProt Q07912); experiment: Inhibition of ACK at 10 nM
Sequence of Activated CDC42 kinase 1 (Homo sapiens) (Q07912 whole entry, looked up): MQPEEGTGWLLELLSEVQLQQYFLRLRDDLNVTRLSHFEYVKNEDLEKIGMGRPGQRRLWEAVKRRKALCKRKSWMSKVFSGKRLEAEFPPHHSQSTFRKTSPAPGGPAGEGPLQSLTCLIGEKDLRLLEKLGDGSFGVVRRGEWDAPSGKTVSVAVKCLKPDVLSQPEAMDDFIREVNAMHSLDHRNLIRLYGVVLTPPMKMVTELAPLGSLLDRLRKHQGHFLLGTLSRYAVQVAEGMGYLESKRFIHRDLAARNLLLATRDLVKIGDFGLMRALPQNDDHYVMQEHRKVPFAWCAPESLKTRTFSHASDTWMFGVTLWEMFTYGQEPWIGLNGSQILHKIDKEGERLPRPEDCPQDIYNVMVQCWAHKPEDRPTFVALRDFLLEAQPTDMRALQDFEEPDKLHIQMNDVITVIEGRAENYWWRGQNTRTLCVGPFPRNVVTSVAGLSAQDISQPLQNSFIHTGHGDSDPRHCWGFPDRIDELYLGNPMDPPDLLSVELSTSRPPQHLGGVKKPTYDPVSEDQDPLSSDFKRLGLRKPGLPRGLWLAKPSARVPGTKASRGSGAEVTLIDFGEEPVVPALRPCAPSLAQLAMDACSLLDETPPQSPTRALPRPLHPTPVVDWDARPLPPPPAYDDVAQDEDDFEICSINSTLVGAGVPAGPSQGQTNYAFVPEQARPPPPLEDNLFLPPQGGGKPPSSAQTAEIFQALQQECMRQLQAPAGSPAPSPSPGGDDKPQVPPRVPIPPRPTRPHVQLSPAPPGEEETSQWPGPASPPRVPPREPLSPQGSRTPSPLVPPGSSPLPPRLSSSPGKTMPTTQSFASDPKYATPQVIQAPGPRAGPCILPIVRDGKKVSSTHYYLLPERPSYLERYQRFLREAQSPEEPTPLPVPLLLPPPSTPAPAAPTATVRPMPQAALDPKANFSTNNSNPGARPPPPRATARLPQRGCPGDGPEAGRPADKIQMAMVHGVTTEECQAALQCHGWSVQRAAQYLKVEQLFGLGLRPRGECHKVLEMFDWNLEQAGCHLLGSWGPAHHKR
How it was run: (§1)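 Single-concentration test at 10 nM within a panel of 21 kinases.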

[4] = target: T1, Tyrosine-protein kinase receptor TYRO3 (Homo sapiens) (UniProt Q06418); experiment: Inhibition of TYRO3 at 10 nM; how it was run: as §1
T1 sequence (whole entry): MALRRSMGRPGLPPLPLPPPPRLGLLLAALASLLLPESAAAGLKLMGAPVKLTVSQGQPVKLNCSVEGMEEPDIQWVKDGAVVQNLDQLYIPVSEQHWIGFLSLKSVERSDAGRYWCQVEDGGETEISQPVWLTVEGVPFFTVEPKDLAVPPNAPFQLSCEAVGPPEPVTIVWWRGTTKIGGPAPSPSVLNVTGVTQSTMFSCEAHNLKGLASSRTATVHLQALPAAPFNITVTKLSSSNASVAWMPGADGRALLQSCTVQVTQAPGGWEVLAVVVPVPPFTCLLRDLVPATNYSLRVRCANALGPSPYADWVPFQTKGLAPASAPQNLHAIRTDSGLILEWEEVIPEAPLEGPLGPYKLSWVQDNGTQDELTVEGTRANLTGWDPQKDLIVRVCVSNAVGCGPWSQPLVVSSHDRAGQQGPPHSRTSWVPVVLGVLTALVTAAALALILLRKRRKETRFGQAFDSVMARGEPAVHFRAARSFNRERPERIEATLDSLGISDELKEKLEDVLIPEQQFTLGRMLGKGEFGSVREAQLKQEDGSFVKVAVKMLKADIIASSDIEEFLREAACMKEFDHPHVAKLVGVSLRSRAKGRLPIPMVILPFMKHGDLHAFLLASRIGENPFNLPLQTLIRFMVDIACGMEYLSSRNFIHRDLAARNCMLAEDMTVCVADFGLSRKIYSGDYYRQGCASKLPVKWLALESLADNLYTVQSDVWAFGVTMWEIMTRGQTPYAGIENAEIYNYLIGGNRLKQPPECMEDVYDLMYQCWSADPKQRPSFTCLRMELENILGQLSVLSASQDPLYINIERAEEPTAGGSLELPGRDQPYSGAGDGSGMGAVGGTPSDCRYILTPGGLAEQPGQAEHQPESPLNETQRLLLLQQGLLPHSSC

[5] = target: Tyrosine-protein kinase CSK (Homo sapiens) (UniProt P41240); experiment: Inhibition of CSK at 10 nM
Sequence of Tyrosine-protein kinase CSK (Homo sapiens) (P41240 2-450 limits assumed): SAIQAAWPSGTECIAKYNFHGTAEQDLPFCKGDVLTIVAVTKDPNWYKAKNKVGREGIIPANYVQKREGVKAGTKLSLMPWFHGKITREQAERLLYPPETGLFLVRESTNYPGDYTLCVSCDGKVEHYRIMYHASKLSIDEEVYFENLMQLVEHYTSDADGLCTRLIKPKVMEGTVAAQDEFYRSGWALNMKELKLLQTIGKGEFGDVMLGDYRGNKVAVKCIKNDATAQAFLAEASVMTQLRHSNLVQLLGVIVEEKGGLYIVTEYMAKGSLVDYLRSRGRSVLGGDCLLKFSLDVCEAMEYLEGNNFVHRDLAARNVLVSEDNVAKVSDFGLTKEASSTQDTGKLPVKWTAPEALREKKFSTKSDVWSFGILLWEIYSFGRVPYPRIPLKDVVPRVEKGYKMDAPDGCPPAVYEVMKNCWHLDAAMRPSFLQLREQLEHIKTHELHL
How it was run: (§2)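 Part of a 21-kinase inhibition panel, tested at a single inhibitor concentration of 10 nM.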

[6] = target: Ephrin type-A receptor 2 (Homo sapiens) (UniProt P29317); experiment: Inhibition of EphA2 at 10 nM; how it was run: as §2
Sequence of Ephrin type-A receptor 2 (Homo sapiens) (P29317 whole entry): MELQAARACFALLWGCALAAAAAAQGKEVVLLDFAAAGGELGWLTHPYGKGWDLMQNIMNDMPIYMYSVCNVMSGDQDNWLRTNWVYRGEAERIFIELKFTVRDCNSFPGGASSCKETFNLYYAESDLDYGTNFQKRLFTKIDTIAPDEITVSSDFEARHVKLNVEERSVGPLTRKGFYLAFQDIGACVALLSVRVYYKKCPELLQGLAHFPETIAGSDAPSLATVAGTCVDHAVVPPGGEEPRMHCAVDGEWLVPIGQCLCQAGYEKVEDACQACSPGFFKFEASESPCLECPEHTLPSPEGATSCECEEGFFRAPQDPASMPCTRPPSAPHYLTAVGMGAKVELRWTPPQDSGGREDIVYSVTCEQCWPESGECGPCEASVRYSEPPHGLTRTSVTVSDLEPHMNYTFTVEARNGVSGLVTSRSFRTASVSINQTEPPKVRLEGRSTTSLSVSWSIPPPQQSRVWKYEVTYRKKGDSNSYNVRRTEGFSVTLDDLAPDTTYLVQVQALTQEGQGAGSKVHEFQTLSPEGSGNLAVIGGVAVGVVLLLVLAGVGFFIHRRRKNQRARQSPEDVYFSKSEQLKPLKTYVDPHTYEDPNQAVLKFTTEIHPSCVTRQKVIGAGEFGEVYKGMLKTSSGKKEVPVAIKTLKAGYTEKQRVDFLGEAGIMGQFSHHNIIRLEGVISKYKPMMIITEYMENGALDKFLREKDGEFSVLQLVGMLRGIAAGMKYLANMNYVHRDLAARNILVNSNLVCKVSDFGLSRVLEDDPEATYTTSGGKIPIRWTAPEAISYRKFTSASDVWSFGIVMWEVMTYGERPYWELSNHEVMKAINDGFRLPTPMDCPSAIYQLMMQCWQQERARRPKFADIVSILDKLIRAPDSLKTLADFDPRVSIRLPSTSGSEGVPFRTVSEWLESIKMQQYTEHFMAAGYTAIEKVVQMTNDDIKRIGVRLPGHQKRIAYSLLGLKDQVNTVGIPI

[7] = target: T2, Ephrin type-B receptor 4 (Homo sapiens) (UniProt P54760); experiment: Inhibition of EphB4 at 10 nM; how it was run: as §2
T2 sequence (whole entry): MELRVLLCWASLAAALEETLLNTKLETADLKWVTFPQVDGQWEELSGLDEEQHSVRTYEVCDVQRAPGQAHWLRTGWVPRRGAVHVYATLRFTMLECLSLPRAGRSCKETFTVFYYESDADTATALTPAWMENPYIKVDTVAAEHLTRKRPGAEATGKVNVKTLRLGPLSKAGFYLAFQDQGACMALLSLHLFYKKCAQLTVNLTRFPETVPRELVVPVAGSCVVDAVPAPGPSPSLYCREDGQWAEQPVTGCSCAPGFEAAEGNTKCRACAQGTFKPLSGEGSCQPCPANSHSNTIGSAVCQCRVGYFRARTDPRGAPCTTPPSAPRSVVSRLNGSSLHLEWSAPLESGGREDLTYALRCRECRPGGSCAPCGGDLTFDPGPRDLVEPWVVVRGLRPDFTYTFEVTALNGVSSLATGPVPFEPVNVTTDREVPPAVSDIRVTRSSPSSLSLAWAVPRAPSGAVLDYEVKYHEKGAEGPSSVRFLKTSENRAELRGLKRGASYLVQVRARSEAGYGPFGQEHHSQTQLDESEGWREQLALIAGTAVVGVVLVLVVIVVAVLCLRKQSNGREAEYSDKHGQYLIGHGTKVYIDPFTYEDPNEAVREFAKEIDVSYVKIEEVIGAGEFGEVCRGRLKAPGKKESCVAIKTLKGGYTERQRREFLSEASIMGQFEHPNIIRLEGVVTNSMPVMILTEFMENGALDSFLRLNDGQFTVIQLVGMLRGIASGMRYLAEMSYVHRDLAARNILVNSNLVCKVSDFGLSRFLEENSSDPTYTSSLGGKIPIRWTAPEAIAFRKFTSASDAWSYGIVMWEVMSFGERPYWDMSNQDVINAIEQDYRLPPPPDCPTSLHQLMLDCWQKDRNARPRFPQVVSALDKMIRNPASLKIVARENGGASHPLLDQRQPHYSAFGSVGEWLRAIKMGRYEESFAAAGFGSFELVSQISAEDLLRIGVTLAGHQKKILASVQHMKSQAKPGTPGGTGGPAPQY

[8] = target: T3, Tyrosine-protein kinase JAK3 (Homo sapiens) (UniProt P52333); experiment: Inhibition of JAK3 at 10 nM; how it was run: as §1
T3 sequence (whole entry): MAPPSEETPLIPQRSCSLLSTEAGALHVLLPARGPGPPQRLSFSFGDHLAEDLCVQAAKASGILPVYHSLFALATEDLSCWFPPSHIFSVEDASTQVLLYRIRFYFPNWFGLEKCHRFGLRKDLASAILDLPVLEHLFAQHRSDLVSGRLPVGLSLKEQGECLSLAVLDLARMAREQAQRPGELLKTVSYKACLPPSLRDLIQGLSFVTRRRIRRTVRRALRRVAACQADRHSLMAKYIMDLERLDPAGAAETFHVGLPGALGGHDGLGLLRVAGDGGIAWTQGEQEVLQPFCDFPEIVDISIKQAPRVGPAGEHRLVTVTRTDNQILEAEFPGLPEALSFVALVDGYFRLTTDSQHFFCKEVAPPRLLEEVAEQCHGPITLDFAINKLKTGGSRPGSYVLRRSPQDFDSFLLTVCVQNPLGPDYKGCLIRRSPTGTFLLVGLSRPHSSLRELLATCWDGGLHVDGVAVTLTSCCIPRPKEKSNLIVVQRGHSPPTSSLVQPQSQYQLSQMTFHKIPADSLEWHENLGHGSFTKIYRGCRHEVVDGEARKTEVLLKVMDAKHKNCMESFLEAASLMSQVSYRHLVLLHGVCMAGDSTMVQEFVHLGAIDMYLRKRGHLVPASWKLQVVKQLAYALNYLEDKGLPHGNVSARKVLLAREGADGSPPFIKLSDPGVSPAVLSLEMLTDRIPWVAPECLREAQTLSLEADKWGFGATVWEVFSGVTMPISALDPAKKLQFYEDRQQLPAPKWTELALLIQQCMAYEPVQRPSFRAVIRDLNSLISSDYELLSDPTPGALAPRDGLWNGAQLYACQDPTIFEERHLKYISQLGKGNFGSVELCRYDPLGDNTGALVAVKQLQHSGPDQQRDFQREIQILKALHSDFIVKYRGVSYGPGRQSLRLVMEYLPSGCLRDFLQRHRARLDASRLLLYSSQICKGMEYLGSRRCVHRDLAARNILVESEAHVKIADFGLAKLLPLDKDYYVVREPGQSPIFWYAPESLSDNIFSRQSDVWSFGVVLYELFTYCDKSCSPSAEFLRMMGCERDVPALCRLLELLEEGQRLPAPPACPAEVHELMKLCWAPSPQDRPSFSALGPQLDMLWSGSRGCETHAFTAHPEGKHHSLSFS

[9] = target: Hepatocyte growth factor receptor (Homo sapiens) (UniProt P08581); experiment: Inhibition of Met kinase at 10 nM; how it was run: as §2
Sequence of Hepatocyte growth factor receptor (Homo sapiens) (P08581 whole entry): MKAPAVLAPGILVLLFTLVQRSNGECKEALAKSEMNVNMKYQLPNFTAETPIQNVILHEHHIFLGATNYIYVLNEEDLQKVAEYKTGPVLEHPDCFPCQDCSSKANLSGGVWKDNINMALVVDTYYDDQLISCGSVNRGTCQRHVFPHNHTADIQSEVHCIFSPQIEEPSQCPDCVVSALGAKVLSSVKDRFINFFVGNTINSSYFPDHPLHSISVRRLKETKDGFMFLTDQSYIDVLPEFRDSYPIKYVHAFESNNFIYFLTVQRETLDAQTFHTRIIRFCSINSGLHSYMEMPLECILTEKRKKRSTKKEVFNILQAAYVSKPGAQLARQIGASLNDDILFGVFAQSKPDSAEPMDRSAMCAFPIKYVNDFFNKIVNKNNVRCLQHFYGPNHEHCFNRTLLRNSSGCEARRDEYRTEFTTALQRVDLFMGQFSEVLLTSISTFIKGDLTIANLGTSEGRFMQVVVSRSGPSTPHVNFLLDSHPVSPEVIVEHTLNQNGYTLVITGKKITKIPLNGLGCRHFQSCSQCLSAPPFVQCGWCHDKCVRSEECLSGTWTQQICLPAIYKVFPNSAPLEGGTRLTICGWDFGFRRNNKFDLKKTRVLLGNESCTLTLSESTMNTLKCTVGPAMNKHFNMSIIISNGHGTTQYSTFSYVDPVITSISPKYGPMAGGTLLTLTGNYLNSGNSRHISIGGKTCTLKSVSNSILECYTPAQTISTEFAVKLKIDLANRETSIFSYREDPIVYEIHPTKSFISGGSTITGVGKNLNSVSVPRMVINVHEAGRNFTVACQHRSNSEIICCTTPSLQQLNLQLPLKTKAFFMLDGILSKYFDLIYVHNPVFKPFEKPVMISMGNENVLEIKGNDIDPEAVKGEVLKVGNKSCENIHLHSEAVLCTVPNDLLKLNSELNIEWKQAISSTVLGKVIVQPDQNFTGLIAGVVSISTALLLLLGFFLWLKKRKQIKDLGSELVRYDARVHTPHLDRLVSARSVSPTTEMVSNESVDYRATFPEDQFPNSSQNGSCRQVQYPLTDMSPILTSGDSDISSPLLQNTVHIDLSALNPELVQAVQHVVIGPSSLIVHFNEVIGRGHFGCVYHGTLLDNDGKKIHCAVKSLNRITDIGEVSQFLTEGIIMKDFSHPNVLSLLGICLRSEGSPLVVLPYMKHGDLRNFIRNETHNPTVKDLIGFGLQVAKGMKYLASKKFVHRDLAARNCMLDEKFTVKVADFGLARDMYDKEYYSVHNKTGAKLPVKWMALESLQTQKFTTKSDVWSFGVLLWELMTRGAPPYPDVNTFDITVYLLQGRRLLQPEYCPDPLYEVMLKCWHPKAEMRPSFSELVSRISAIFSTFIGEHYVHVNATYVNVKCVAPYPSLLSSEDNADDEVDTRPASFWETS

[10] = target: Receptor-type tyrosine-protein kinase FLT3 (Homo sapiens) (UniProt P36888); experiment: Inhibition of FLT3; conditions: concentration not given here
Sequence of Receptor-type tyrosine-protein kinase FLT3 (Homo sapiens) (P36888 whole entry): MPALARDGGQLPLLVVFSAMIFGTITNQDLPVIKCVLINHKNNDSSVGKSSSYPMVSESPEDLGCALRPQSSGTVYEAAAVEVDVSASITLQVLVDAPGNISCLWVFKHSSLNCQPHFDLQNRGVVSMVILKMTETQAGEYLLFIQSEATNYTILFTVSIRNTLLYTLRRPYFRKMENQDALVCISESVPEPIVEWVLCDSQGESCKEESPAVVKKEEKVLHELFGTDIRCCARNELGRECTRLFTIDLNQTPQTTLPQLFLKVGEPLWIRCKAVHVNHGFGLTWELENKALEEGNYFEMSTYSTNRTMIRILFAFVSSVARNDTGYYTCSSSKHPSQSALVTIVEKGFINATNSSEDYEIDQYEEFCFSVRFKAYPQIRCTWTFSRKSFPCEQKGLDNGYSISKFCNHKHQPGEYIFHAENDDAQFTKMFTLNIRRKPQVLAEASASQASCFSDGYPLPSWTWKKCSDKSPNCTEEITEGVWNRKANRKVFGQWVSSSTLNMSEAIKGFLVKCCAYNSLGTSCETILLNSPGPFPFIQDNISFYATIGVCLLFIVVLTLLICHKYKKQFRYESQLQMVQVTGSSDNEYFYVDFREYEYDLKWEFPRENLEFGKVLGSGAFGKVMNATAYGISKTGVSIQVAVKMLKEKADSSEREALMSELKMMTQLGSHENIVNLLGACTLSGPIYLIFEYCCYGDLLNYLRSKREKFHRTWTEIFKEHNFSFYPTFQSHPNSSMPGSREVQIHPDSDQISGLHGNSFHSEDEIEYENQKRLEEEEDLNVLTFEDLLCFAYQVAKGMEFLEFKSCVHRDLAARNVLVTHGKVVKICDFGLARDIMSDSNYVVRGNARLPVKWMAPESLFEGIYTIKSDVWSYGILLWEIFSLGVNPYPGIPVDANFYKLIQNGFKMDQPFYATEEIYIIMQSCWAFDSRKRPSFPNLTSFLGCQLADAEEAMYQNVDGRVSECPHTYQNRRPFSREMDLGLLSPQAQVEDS

[11] = target: Platelet-derived growth factor receptor alpha (Homo sapiens) (UniProt P16234); experiment: Inhibition of PDGFRalpha at 10 nM; how it was run: as §2
[12] = target: T4, Tyrosine-protein kinase Tec (Homo sapiens) (UniProt P42680); experiment: Inhibition of TEC at 10 nM; how it was run: as §2
T4 sequence (whole entry): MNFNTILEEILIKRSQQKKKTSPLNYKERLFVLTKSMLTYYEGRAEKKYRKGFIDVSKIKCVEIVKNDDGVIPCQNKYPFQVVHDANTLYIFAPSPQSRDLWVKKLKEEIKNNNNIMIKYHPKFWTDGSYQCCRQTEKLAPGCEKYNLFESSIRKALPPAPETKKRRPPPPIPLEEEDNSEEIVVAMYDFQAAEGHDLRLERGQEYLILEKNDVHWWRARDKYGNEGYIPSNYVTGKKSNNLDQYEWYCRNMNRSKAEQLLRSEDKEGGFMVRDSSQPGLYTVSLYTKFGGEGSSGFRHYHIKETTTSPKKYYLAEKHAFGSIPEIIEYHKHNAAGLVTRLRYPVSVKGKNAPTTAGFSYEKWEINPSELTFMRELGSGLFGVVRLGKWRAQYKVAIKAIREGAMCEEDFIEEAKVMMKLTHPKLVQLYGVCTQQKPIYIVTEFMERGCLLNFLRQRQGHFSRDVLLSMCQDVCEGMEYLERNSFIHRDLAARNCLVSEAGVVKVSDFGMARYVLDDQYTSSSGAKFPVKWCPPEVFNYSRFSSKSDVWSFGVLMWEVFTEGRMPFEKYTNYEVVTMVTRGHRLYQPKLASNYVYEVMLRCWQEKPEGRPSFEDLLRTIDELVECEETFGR

[13] = target: Vascular endothelial growth factor receptor 2 (Homo sapiens) (UniProt P35968); experiment: Inhibition of KDR at 10 nM; how it was run: as §2
[14] = target: Proto-oncogene tyrosine-protein kinase Src (Homo sapiens) (UniProt P12931); conditions: 10 nM
cells [15] = conditions: Homo sapiens
cells [16] = conditions: Homo sapiens, M-07e
K562 = experiment: cells; conditions: Homo sapiens

SMILES | Drug uptake (Mus musculus [1]) [%] | Activity (Mus musculus [2]) | inhibition [3] [%] | inhibition [4] [%] | inhibition [5] [%] | inhibition [6] [%] | inhibition [7] [%] | inhibition [8] [%] | inhibition [9] [%] | inhibition [10] [%] | inhibition [11] [%] | inhibition [12] [%] | inhibition [13] [%] | inhibition [14] [%] | IC50 (cells [15]) [nM] | IC50 (cells [16]) [nM] | IC50 (K562) [nM]
Cc1nc(Nc2ncc(C(=O)Nc3c(C)cccc3Cl)s2)cc(N2CCN(CC[18F])CC2)n1 | 1.1 | – | – | – | – | – | – | – | – | – | – | – | – | – | – | – | –
Cc1nc(Nc2ncc(C(=O)Nc3c(C)cccc3Cl)s2)cc(N2CCN(CCF)CC2)n1 | – | Non-toxic | 83.1 | 23.1 | 95.2 | 98.1 | 97 | 16 | 7.2 | 0.3 | 86 | 98.1 | -5.6 | 97.5 | 0.1 | 1.1 | 1.1
Cc1nc(Nc2ncc(C(=O)Nc3c(C)cccc3Cl)s2)cc(N2CCN(CCO)CC2)n1 [DASATINIB] | – | – | – | – | – | – | – | – | – | – | – | – | – | – | 0.07 | 1.2 | 1
CN[C@@H]1C[C@H]2O[C@@](C)([C@@H]1OC)n1c3ccccc3c3c4c(c5c6ccccc6n2c5c31)C(=O)NC4 | – | – | 96.4 | 95.3 | 89.3 | 92.6 | 94.1 | – | 90 | 96.4 | 88.4 | 92.5 | – | 89.8 | – | – | –
